Assay outcomes deposited in PubChem BioAssay by several laboratories.
Only some compounds are listed: those with a hit (about 4.5% of all), similar ones and a draw of the others.
CHOP inh: inhibitors of CHOP induction in ER stress response; inhibition, % at 10 µM; CHO-K1 CHOP-promoter luciferase, tunicamycin-induced, 15-18 h; 220,000 compounds, 3.8% hits;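 active = compounds that reduced the stress-induced luciferase reporter signal by more than about 70% of percent inhibition, limit read from the data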
PfM18AAP inh: PfM18AAP enzyme inhibition; inhibition, % at 7.35 µM; recombinant PfM18AAP, H-Glu-NHMec fluorogenic cleavage; 290,000 compounds, 1.2% hits;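 active = inhibition above the campaign mean inhibition over all tested compounds plus 3 SD, cut at about 28% in these data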
NS3 helicase inh: inhibitors of Hepatitis C virus NS3 helicase | NS3 helicase DNA unwinding, Cy5 molecular beacon fluorescence | inhibition, % at 10.9 µM | 290,000 compounds, 0.56% hits;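 active = inhibition above the mean of all tested compounds plus 3 SD, set per campaign, cut at about 35% in these data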
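Assay system – hepatitis C virus NS3 helicase domain fragment enzyme · Buffer or medium – MOPS pH 6.5, MgCl2, DTT, Tween20, BSA · Reagent – Cy5/quencher beacon DNA duplex and ATP to start · Compound – single 10.9 µM dose · Timing – 1 h at 25 °C · Technique – Cy5 beacon fluorescence read at start and 1 h · Measure – % inhibition of unwinding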
XBP1 UPR activ: activators of adaptive arm of unfolded protein response (XBP1). CHO-XBP1 luciferase reporter, IRE1-XBP1 UPR activation, luminescence; percent of tunicamycin response, DMSO as zero. 330,000 compounds, 0.33% hits. activation, % at 20 µM;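 active = versus positive control, 20 µM dose yields 30% or more activation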
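Test system: CHO-XBP1 luciferase reporter cells | Buffer or medium: Serum-containing F12 medium, 10% FBS | Schedule: 6 h compound exposure at 37 °C, 5% CO2 | Detection: Steady-Glo luciferase glow luminescence, 10 min after reagent addition | Read-out basis: Activation, % of tunicamycin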
UPR CHOP act: apoptotic UPR (CHOP) activation | CHO-CHOP luciferase reporter, luminescence; percent of tunicamycin response over DMSO baseline | activation, % at 10 µM | 330,000 compounds, 0.34% hits;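 active = at 10 µM dose, activation of 40% or more, normalized to positive control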
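System: CHO-CHOP luciferase reporter cell line; amount: 500 cells/well; buffer or medium: F12 medium containing 10% fetal bovine serum; incubation: 6 h compound exposure at 37 °C after overnight seeding; measured by: luciferase luminescence after 10 min with Steady-Glo reagent; evaluation: % reporter activation, DMSO baseline versus tunicamycin full activation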
p97 ATPase inh: inhibitors of human p97 ATPase | P55072 | recombinant p97 ATPase, Kinase-Glo ATP luminescence, 3 h | inhibition, % at 8 µM | 220,000 compounds, 0.42% hits | AID 1481; in the data active = inhibition above about 15%
Target sequence (P55072 whole entry, looked up): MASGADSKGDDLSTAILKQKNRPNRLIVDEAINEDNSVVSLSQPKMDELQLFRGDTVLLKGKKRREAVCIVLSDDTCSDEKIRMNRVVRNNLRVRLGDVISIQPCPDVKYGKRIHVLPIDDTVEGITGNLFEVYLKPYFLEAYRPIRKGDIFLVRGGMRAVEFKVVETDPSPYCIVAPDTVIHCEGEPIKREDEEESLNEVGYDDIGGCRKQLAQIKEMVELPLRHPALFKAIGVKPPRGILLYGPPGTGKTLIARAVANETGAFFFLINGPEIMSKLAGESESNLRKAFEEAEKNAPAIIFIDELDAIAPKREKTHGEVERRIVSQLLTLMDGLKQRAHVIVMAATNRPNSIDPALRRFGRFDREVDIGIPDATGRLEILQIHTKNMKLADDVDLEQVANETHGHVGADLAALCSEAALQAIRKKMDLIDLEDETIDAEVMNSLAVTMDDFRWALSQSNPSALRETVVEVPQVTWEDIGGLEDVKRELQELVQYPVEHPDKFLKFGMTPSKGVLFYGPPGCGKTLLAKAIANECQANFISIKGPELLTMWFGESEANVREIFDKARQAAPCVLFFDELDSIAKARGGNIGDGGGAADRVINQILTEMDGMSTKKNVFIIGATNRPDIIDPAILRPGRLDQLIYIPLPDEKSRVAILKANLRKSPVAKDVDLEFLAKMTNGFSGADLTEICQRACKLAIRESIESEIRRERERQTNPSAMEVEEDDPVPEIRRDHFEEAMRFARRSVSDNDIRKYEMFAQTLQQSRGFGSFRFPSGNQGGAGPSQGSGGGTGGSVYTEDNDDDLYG
CHOP UPR conf: apoptotic UPR (CHOP) activation, confirmed. AID 463112. shares compounds with UPR CHOP act. CHO-CHOP cells, CHOP-luciferase reporter luminescence; percent of tunicamycin response, DMSO as zero. 1,000 compounds, 64% hits. activation, % at 10 µM; in the data active = activation above about 33%
UPR XBP1 confirm: confirmation of adaptive unfolded protein response (XBP1) activators; activation, % at 20 µM; shares compounds with XBP1 UPR activ; CHO-XBP1 IRE1-XBP1 luciferase reporter, luminescence; AID 485299; 1,000 compounds, 63% hits;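 active = reporter signal at least 30% of the positive control's activation in two or more of four replicate wells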
A number is an active result; n = inactive; x = no result shown.

SMILES | CHOP inh | PfM18AAP inh | NS3 helicase inh | XBP1 UPR activ | UPR CHOP act | p97 ATPase inh | CHOP UPR conf | UPR XBP1 confirm
c1ccc(C2=NNC(=NCc3ccc4c(c3)OCO4)SC2)cc1 | n | n | n | n | n | n | x | x
COc1ccccc1C(=O)N/N=C/c1c[nH]c2ccccc12 | x | n | n | n | n | x | x | x
COc1cccc(-c2nnc3n2N=C(c2cc(OC)ccc2OC)CS3)c1 | n | n | n | n | n | n | x | x
O=C1[C@H]2[C@@H](/C=C/c3ccccc3)N3C(=O)CN(CCO)C(=O)[C@@]3(Cc3ccccc3)[C@H]2C(=O)N1c1ccccc1 | x | n | n | n | n | x | x | x
CCc1c(C)sc(NC(=O)c2cc(CC(C)C)on2)c1C#N | n | n | n | n | n | n | x | x
O=C(N/N=C/c1ccccn1)c1cc(-c2ccc(Cl)cc2)nc2ccccc12 | 83 | n | n | n | 264 | n | 290 | x
COc1ccc(C(=O)NC2CCSc3ccccc32)cc1S(=O)(=O)N1CCOCC1 (centres undefined) | x | x | x | n | n | x | x | x
CC(C)Nc1nc(Oc2ccc(Cl)cc2Cl)cc(C(F)(F)F)n1 | n | n | n | n | n | n | x | x
CN(c1ccccc1)S(=O)(=O)c1cccc(C(=O)NCCc2ccc(O)c(O)c2)c1 | n | 40 | n | 97 | 93 | n | 82 | 64
COc1ccc(NC(=O)/C(=C\c2ccco2)NC(=O)c2ccco2)cc1 | x | n | n | n | n | x | x | x
Cc1cc(C(C)(C)C)cc(S(=O)(=O)NCCc2ccncc2)c1C | x | n | n | n | n | x | x | x
COc1ccc(C(=O)Nc2nc3c(s2)CCCC3)cc1S(=O)(=O)N1CCCc2ccccc21 | n | n | n | n | n | n | x | x
CC(=O)N(C)c1ccc(NC(=O)C(Sc2ccccc2)c2ccccc2)cc1 (centres undefined) | n | n | n | n | n | n | x | x
O=C(N/N=C/c1ccccn1)c1cc(-c2ccc(Br)cc2)nc2ccccc12 | n | n | n | n | 331 | n | 265 | x
COc1cc(SC#N)ccc1N=Cc1c(C)[nH]n(-c2ccc(Cl)cc2)c1=O | 104 | n | n | 101 | 86 | n | 89 | 134
CCc1ccc(-n2c(SCC(=O)c3ccc4c(c3)NC(=O)CO4)nc3ccccc3c2=O)cc1 | n | n | n | 61 | 62 | n | 115 | 118
O=C(Nc1ccc(-c2nc3ccccc3o2)cc1)c1ccc2c(c1)OCO2 | 85 | n | n | 88 | 46 | n | n | n
O=C(COC(=O)c1ccc(F)cc1Cl)NC1CCS(=O)(=O)C1 (centres undefined) | x | x | x | n | n | x | x | x
O=C(N/N=C/c1ccccn1)c1sc2ccccc2c1Cl | n | n | n | n | 179 | n | 104 | x
Cc1ccc(O)c(C(=O)CC(=O)c2ccc(C(C)(C)C)cc2)c1 | x | n | n | n | n | x | x | x
Cc1ccc(S(=O)(=O)N2CCN(C(=O)c3ccc(N4CCCCC4)c([N+](=O)[O-])c3)CC2)cc1 | x | n | n | n | n | x | x | x
Cc1cc(C)nc(SCc2ccc(C(=O)N/N=C/c3cccc(O)c3O)cc2)n1 | n | n | n | 53 | 140 | 15 | 77 | 52
CCN(c1ccccc1)S(=O)(=O)c1ccc(C(=O)N(C)CCc2ccc(OC)c(OC)c2)cc1 | x | n | n | n | n | x | x | x
CCC(C)(C)C1CCC2(CC1)NC(=O)N(CC(=O)N1CCN(S(=O)(=O)c3cc(C)ccc3C)CC1)C2=O (centres undefined) | x | n | n | 81 | n | x | x | 107
O=C(NCCC1=CCCCC1)C(=O)NCC(c1ccco1)N1CCN(c2ccc(F)cc2)CC1 (centres undefined) | 88 | n | n | 31 | n | n | x | 56
SMILES | CHOP inh | PfM18AAP inh | NS3 helicase inh | XBP1 UPR activ | UPR CHOP act | p97 ATPase inh | CHOP UPR conf | UPR XBP1 confirm
O=C(NC(=S)Nc1ccc(NC(=O)c2cccs2)cc1)c1cc2ccccc2o1 | 76 | n | n | 121 | 57 | n | 46 | 106
Cc1sc(NC(=O)c2cc(-c3ccc(Cl)cc3)nc3ccccc23)c(C(N)=O)c1C | n | n | n | 199 | 107 | n | 85 | 183
COc1cccc(-c2c(-c3cc(OC)cc(OC)c3)n(C)c3ccc(-c4cnc(N5CCOCC5)nc4)cc23)c1 | x | x | x | 124 | 104 | x | n | 93
Cc1ccc(C(=O)Cn2c(C(=O)/C=C/c3ccccc3)nc3ccccc32)cc1 | n | n | n | 32 | 249 | n | 325 | 46
COc1ccccc1CNC(=O)N/C=C/c1ccc(Cl)cc1 | n | n | n | n | n | n | x | x
CC(=O)c1cccc(N=Cc2c(O)c3ccccc3oc2=O)c1 | x | n | n | 147 | 159 | x | 35 | 93
Cc1cccc(NC(=O)[C@H](Cc2ccccc2)NC(=O)OCc2ccccc2)c1 | n | n | n | n | n | n | x | x
CCOC(=O)c1cnc(Nc2nc3ccccc3o2)nc1CSC(=S)N(CC)CC | n | n | n | 33 | 127 | n | 122 | n
CCN1CCN(C2=C(NS(=O)(=O)c3ccc(Br)cc3)C(=O)c3ccccc3C2=O)CC1 | x | n | n | n | n | x | x | x
O=C1C=C(c2ccc3c(c2)OCO3)C[C@@H](c2ccc(Cl)cc2)C1 | x | x | x | n | n | x | x | x
Nc1cccc(-c2nc3cc(S(=O)(=O)c4ccc5oc(-c6cccc(N)c6)nc5c4)ccc3o2)c1 | n | n | n | 50 | 57 | n | 78 | 92
COc1cc(/C=N/Nc2ccccc2)ccc1O | x | n | n | n | n | x | x | x
O=C(Nc1cccc(Cl)c1)c1ccc(Cn2cc(Cl)cn2)cc1 | n | n | n | n | n | n | x | x
Cc1cccc(N2CCN(C(=O)c3ccc(Cl)c(NC4=NC5CS(=O)(=O)CC5S4)c3)CC2C)c1 (centres undefined) | x | n | n | n | n | x | x | x
CCOC(=O)c1c(NC(=O)COc2cccc3c2CCN(Cc2ccc(F)cc2)C3=O)sc2c1CCC2 | n | n | n | n | n | n | x | x
Cc1ccc(CS(=O)(=O)Cc2ccc(C(=O)NCCCN3CC(C)CC(C)C3)o2)cc1 (centres undefined) | x | n | n | n | n | x | x | x
Cc1ccc(F)cc1N=Cc1c(O)c2ccccc2oc1=O | x | n | n | 76 | 148 | x | 131 | 141
CCOC(=O)Cc1csc(/N=C/c2c(O)n(-c3ccc(C)c(C)c3)c(=O)c3ccccc23)n1 | n | n | n | 95 | 66 | n | 63 | 155
OCCCn1c(C2CCCN2c2nc(-c3ccc(Cl)cc3)cs2)nc2cc(Cl)c(N3CCCCC3)cc21 (centres undefined) | x | x | x | 122 | 88 | x | n | 198
CC(=O)c1ccc(S(=O)(=O)Nc2ccc(-n3c(C)nc4ccccc4c3=O)cc2)cc1 | x | x | x | n | n | x | x | x
